According to ChEMBL document CHEMBL5058577, “EUbOPEN Chemogenomics Library 2 (Multiplex)” (2022):

System: U2OS
Test: Multiplex assay against U2OS
Format: toxicity, cell-based
Conditions: human
How it was run: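 At seeding, live cells were stained with Hoechst33342, BioTracker Green Microtubule Cytoskeleton Dye, MitoTracker Red and Annexin V Alexa Fluor 680. After compound addition they were imaged on a CQ1 microscope at 37°C and 5% CO2, and CellPathfinder machine-learning gating sorted them into Hoechst high-intensity objects or normal cells, with normal cells further split into healthy, pyknosed or fragmented nuclei and pyknosed cells into mitotic or apoptotic. Tubulin, mitochondrial-mass and membrane-permeability phenotypes are given as per cents of cells with healthy nuclei.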

[1] = 12 h, 1 µM, compound concentration 1 uM, replicate 1
[2] = 12 h, 1 µM, compound concentration 1 uM, replicate 2
[3] = 12 h, 10 µM, compound concentration 10 uM, replicate 1
[4] = 12 h, 10 µM, compound concentration 10 uM, replicate 2
[5] = 24 h, 1 µM, compound concentration 1 uM, replicate 1
[6] = 24 h, 1 µM, compound concentration 1 uM, replicate 2
[7] = 24 h, 10 µM, compound concentration 10 uM, replicate 1
[8] = 24 h, 10 µM, compound concentration 10 uM, replicate 2
[9] = 48 h, 1 µM, compound concentration 1 uM, replicate 1
[10] = 48 h, 1 µM, compound concentration 1 uM, replicate 2
[11] = 48 h, 10 µM, compound concentration 10 uM, replicate 1
[12] = 48 h, 10 µM, compound concentration 10 uM, replicate 2

With `CC(=O)Nc1cccc2c1c(Sc1ccc(Cl)cc1)c(C)n2CC(=O)O` [AZD1981] the “Population Apoptotic (%)” value [1] was 68%, the “Population Fragmented Nuclei (%)” value [1] was 24% and the “Population Healthy Nuclei (%)” value [1] was 68%. For the same molecule, the “Population Hoechst High Intensity Objects (%)” value [1] was 3%, the “Population Membrane Permeable-Phenotype (%)” value [1] was 3% and the “Population Mitochondria Different-Phenotype (%)” value [1] was 0%. For the same molecule, the “Population Mitotic Cells (%)” value [1] was 31%, the “Population Normal (%)” value [1] was 96% and the “Population Pyknosed Nuclei (%)” value [1] was 6%. The “Population Tubulin-Different-Phenotype (%)” value [1] was 2%, the “Total Cell Count” value [1] was 253 and the “Population Apoptotic (%)” value [2] was 83%. For the same molecule, the “Population Fragmented Nuclei (%)” value [2] was 16%, the “Population Healthy Nuclei (%)” value [2] was 76% and the “Population Hoechst High Intensity Objects (%)” value [2] was 1%. For the same molecule, the “Population Membrane Permeable-Phenotype (%)” value [2] was 6%, the “Population Mitochondria Different-Phenotype (%)” value [2] was 1% and the “Population Mitotic Cells (%)” value [2] was 16%. For the same molecule, the “Population Normal (%)” value [2] was 98%, the “Population Pyknosed Nuclei (%)” value [2] was 7% and the “Population Tubulin-Different-Phenotype (%)” value [2] was 3%. The “Total Cell Count” value [2] was 82, the “Population Apoptotic (%)” value [3] was 83% and the “Population Fragmented Nuclei (%)” value [3] was 25%. The “Population Healthy Nuclei (%)” value [3] was 66%, the “Population Hoechst High Intensity Objects (%)” value [3] was 2% and the “Population Membrane Permeable-Phenotype (%)” value [3] was 8%. The “Population Mitochondria Different-Phenotype (%)” value [3] was 0%, the “Population Mitotic Cells (%)” value [3] was 16% and the “Population Normal (%)” value [3] was 97%. For the same molecule, the “Population Pyknosed Nuclei (%)” value [3] was 7%, the “Population Tubulin-Different-Phenotype (%)” value [3] was 1% and the “Total Cell Count” value [3] was 231. For the same molecule, the “Population Apoptotic (%)” value [4] was 80%, the “Population Fragmented Nuclei (%)” value [4] was 19% and the “Population Healthy Nuclei (%)” value [4] was 76%. For the same molecule, the “Population Hoechst High Intensity Objects (%)” value [4] was 3%, the “Population Membrane Permeable-Phenotype (%)” value [4] was 10% and the “Population Mitochondria Different-Phenotype (%)” value [4] was 3%. For the same molecule, the “Population Mitotic Cells (%)” value [4] was 20%, the “Population Normal (%)” value [4] was 96% and the “Population Pyknosed Nuclei (%)” value [4] was 4%. For the same molecule, the “Population Tubulin-Different-Phenotype (%)” value [4] was 5%, the “Total Cell Count” value [4] was 122 and the “Population Apoptotic (%)” value [5] was 91%. The “Population Fragmented Nuclei (%)” value [5] was 25%, the “Population Healthy Nuclei (%)” value [5] was 66% and the “Population Hoechst High Intensity Objects (%)” value [5] was 2%. The “Population Membrane Permeable-Phenotype (%)” value [5] was 5%, the “Population Mitochondria Different-Phenotype (%)” value [5] was 1% and the “Population Mitotic Cells (%)” value [5] was 8%. For the same molecule, the “Population Normal (%)” value [5] was 97%, the “Population Pyknosed Nuclei (%)” value [5] was 8% and the “Population Tubulin-Different-Phenotype (%)” value [5] was 3%. For the same molecule, the “Total Cell Count” value [5] was 289, the “Population Apoptotic (%)” value [6] was 50% and the “Population Fragmented Nuclei (%)” value [6] was 16%. The “Population Healthy Nuclei (%)” value [6] was 82%, the “Population Hoechst High Intensity Objects (%)” value [6] was 0% and the “Population Membrane Permeable-Phenotype (%)” value [6] was 4%. For the same molecule, the “Population Mitochondria Different-Phenotype (%)” value [6] was 3%, the “Population Mitotic Cells (%)” value [6] was 50% and the “Population Normal (%)” value [6] was 100%. The “Population Pyknosed Nuclei (%)” value [6] was 1%, the “Population Tubulin-Different-Phenotype (%)” value [6] was 0% and the “Total Cell Count” value [6] was 106. For the same molecule, the “Population Apoptotic (%)” value [7] was 88%, the “Population Fragmented Nuclei (%)” value [7] was 23% and the “Population Healthy Nuclei (%)” value [7] was 66%. The “Population Hoechst High Intensity Objects (%)” value [7] was 0%, the “Population Membrane Permeable-Phenotype (%)” value [7] was 6% and the “Population Mitochondria Different-Phenotype (%)” value [7] was 2%. The “Population Mitotic Cells (%)” value [7] was 11%, the “Population Normal (%)” value [7] was 99% and the “Population Pyknosed Nuclei (%)” value [7] was 9%. For the same molecule, the “Population Tubulin-Different-Phenotype (%)” value [7] was 2%, the “Total Cell Count” value [7] was 266 and the “Population Apoptotic (%)” value [8] was 100%. For the same molecule, the “Population Fragmented Nuclei (%)” value [8] was 14%, the “Population Healthy Nuclei (%)” value [8] was 77% and the “Population Membrane Permeable-Phenotype (%)” value [8] was 3%. For the same molecule, the “Population Mitochondria Different-Phenotype (%)” value [8] was 4%, the “Population Mitotic Cells (%)” value [8] was 0% and the “Population Pyknosed Nuclei (%)” value [8] was 8%. The “Population Tubulin-Different-Phenotype (%)” value [8] was 0%, the “Total Cell Count” value [8] was 125 and the “Population Apoptotic (%)” value [9] was 91%. The “Population Fragmented Nuclei (%)” value [9] was 16%, the “Population Healthy Nuclei (%)” value [9] was 74% and the “Population Hoechst High Intensity Objects (%)” value [9] was 1%. The “Population Membrane Permeable-Phenotype (%)” value [9] was 6%, the “Population Mitochondria Different-Phenotype (%)” value [9] was 2% and the “Population Mitotic Cells (%)” value [9] was 8%. The “Population Normal (%)” value [9] was 98%, the “Population Pyknosed Nuclei (%)” value [9] was 9% and the “Population Tubulin-Different-Phenotype (%)” value [9] was 4%. The “Total Cell Count” value [9] was 375, the “Population Apoptotic (%)” value [10] was 81% and the “Population Fragmented Nuclei (%)” value [10] was 9%. The “Population Healthy Nuclei (%)” value [10] was 82%, the “Population Hoechst High Intensity Objects (%)” value [10] was 3% and the “Population Mitochondria Different-Phenotype (%)” value [10] was 0%. For the same molecule, the “Population Mitotic Cells (%)” value [10] was 18%, the “Population Normal (%)” value [10] was 96% and the “Population Pyknosed Nuclei (%)” value [10] was 7%. For the same molecule, the “Population Tubulin-Different-Phenotype (%)” value [10] was 1%, the “Total Cell Count” value [10] was 144 and the “Population Apoptotic (%)” value [11] was 100%. For the same molecule, the “Population Fragmented Nuclei (%)” value [11] was 18%, the “Population Healthy Nuclei (%)” value [11] was 75% and the “Population Hoechst High Intensity Objects (%)” value [11] was 2%. For the same molecule, the “Population Membrane Permeable-Phenotype (%)” value [11] was 7%, the “Population Mitochondria Different-Phenotype (%)” value [11] was 2% and the “Population Mitotic Cells (%)” value [11] was 0%. For the same molecule, the “Population Normal (%)” value [11] was 97%, the “Population Pyknosed Nuclei (%)” value [11] was 5% and the “Population Tubulin-Different-Phenotype (%)” value [11] was 4%. The “Total Cell Count” value [11] was 366, the “Population Apoptotic (%)” value [12] was 85% and the “Population Fragmented Nuclei (%)” value [12] was 14%. For the same molecule, the “Population Healthy Nuclei (%)” value [12] was 73%, the “Population Hoechst High Intensity Objects (%)” value [12] was 1% and the “Population Mitochondria Different-Phenotype (%)” value [12] was 4%. The “Population Mitotic Cells (%)” value [12] was 15%, the “Population Normal (%)” value [12] was 98% and the “Population Pyknosed Nuclei (%)” value [12] was 11%. The “Total Cell Count” value [12] was 171.
